This is an account of results in ChEMBL document CHEMBL2163259, “ADME-guided design and synthesis of aryloxanyl pyrazolone derivatives to block mutant superoxide dismutase 1 (SOD1) cytotoxicity and protein aggregation: potential application for the treatment of amyotrophic lateral sclerosis” (J Med Chem, 2012).

Structures are written as SMILES. Converted amounts (≈) assume the structure as drawn. The source made the active and inactive calls. Some results are limits rather than exact numbers.

As usually defined, the CLint scaled is a measure of how fast metabolising enzymes remove a compound, apart from limits set by blood flow. As a reminder, the half-life is the time in which the quantity being followed falls by half. For orientation: solubility means how much of the substance goes into solution per volume. A higher solubility goes with much dissolved substance. What is called Papp A→B is how fast a substance crosses the layer from the apical side. As usually defined, the Papp B→A is the apparent permeability from the basolateral to the apical side of a cell layer. Usually efflux ratio stands for the permeability from basolateral to apical divided by that in the opposite direction, in the common usage. As usually defined, the Papp is the rate of passage across a membrane or cell layer, normalised by area and donor concentration.

A short description of data set [1]: Drug metabolism in rat liver microsomes at 15 uM after 20 mins in presence of NADPH. The data set is classed as ADME, Microsome. The following applies: read-out: Drug metabolism. A digest of the protocol:
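Rat liver microsomes (1 mg/mL protein) in PBS pH 7.4 with NADPH-regenerating system (1.3 mM NADP+, 3.3 mM glucose-6-phosphate, 0.4 U/mL G6PDH, 3.3 mM MgCl2). Compound at 15 μM, 37 °C for 0 and 20 min. HPLC on C18 (acetonitrile/water 25/75, 0.1% TFA). Peak-area response ratio to internal standard, normalised to t = 0.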
On the technique in general: Microsomes from liver hold many membrane-bound enzymes, among them those of drug oxidation.

Data set [2] concerns Superoxide dismutase [Cu-Zn] (Homo sapiens), P00441 [G94A]. In words: Inhibition of SOD1 G93A mutant aggregation-induced cytotoxicity in rat PC12 cells assessed as cell viability incubated for 24 hrs and measured 72 hrs post compound dose by cytotoxicity protection assay. Conditions: PC-12. The data set is classed as cell-based. A digest of the protocol: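 PC12 cells expressing G93A SOD1-YFP fusion seeded 15000 cells/well, grown 24 h before dosing. 12-point dose response, top 32 μM, twofold dilutions. After 24 h, MG132 added (100 nM final). Viability measured 48 h later with Calcein-AM (1 μM final, 20 min, room temperature) fluorescence. EC50 derived from dose-response.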

The test system of data set [3] is Liver microsomes. Briefly: Drug metabolism in rat liver microsomes assessed as sulfoxide metabolite formation at 15 uM incubated for 5 to 60 mins in presence of NADPH by HPLC analysis. The data set is classed as ADME, Microsome. The gist of the method:
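Substrate (15 μM) incubated at 37 °C with rat liver microsomes plus NADPH-regenerating system for 0–60 min. Reaction stopped with acetonitrile, chilled at −78 °C, centrifuged. Supernatant run on isocratic HPLC (acetonitrile/water 25/75, 0.1% TFA). Sulfoxide identified against synthetic sulfoxide and sulfone standards (10 μM) by retention time.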

In data set [4] the test system is Liver microsomes. Briefly: Drug metabolism in rat liver microsomes assessed as sulfoxide metabolite formation at 5 uM incubated for 10 to 60 mins in presence of NADPH by HPLC analysis LC/MS/MS analysis. The data set is classed as ADME, Microsome. A digest of the protocol: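 Duplicate incubations at 5 μM with or without rat liver microsomes, with and without NADPH, for 0, 10, 20, 40 and 60 min. Protein precipitated with acetonitrile containing internal standard. Supernatant analysed by LC/MS/MS (C18, acetonitrile-water gradient, ESI, MRM). Controls lacked microsomes or compound.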

Data set [5] in a line: Intrinsic clearance in human microsomes at 5 uM incubated for 1 hr at 37 degC in presence of NADPH. The data set is classed as ADME, Microsome.
Data set [6] is described as follows: Half life in human microsomes at 5 uM incubated for 1 hr at 37 degC in presence of NADPH. The data set is classed as ADME, Microsome.
The nature of data set [7]: Intrinsic clearance in human microsomes at 5 uM incubated for 1 hr at 37 degC in absence of NADPH. The data set is classed as ADME, Microsome.
Data set [8] is described as follows: Intrinsic clearance in mouse microsomes at 5 uM incubated for 1 hr at 37 degC in presence of NADPH. The data set is classed as ADME, Microsome.
Data set [9] is described as follows: Half life in mouse microsomes at 5 uM incubated for 1 hr at 37 degC in presence of NADPH. The data set is classed as ADME, Microsome.
Data set [10] is described as follows: Aqueous solubility of the compound in PBS after 45 mins. The data set is classed as physicochemical.
Data set [11] is described as follows: Aqueous solubility of the compound in PBS after 16 hrs. The data set is classed as physicochemical.
Data set [12] can be described thus: (§1) Apparent permeability from apical to basolateral side in human Caco2 cells. The data set is classed as ADME, cell-based. The following applies: Caco-2. In general terms: Caco-2 cells form a polarised layer with tight junctions and transporters.
The nature of data set [13]: (§2) Apparent permeability from basolateral to apical side in human Caco2 cells. The data set is classed as ADME, cell-based. The following applies: Caco-2.
A short description of data set [14]: Efflux ratio of permeability from basolateral to apical side over apical to basolateral side in human Caco2 cells. The data set is classed as ADME, cell-based. Conditions: Caco-2.
Data set [15] concerns Cerebral cortex neuron. Briefly: Cytoprotection in rat Primary cortical neurons incubated for 24 hrs and measured 72 hrs post compound dose by cytotoxicity protection assay. The data set is classed as functional, cell-based. The gist of the method:
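Primary cortical neurons from E18 Sprague-Dawley or Fischer 344 rat brain, dissociated with papain (2 mg/mL, 30 min, 37 °C), plated on poly-D-lysine at 20,000 cells/well, cultured 5 days (~90% neurons). Six-point dose response from 100 μM top, roughly one-third dilutions; 24 h pre-incubation, then MG132 100 nM. Viability read 48 h later by Calcein-AM (1 μM, 20 min, RT) fluorescence. Active = viability ≥5 SD above MG132 controls.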

The test system of data set [16] is Mus musculus. In words: Neuroprotective activity in SOD1 G93A mutant B6SJL mouse ALS model assessed as extension of life span at 16 mg/kg. The data set is classed as functional.
Data set [17] concerns Mus musculus. In words: Neuroprotective activity in SOD1 G93A mutant B6SJL mouse ALS model assessed as extension in life span at 22 mg/kg. The data set is classed as functional.
Data set [18] relates to Caco-2. The description is as §1. The data set is classed as ADME, cell-based.
Data set [19] has as its system Caco-2. The data set is described as §2. The data set is classed as ADME, cell-based.

Superoxide dismutase [Cu-Zn] (Homo sapiens), P00441 [G94A], sequence (P00441 whole entry G94A, the tested form may be a part): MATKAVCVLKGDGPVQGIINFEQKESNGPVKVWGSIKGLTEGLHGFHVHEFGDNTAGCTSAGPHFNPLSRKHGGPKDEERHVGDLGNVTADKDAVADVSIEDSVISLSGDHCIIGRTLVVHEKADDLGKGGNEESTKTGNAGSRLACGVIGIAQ

In the case of `Cc1cc(-c2ccccc2)nnc1NCCN1CCOCC1` [MINAPRINE], the metabolised at 20 min, 15 µM in data set [1] worked out at 41%.

Consider `O=c1cc(COc2cc(F)cc(F)c2)[nH][nH]1`, for which the Activity in data set [2] worked out at 100%.

`O=c1cc(COc2cc(Br)cc(Br)c2)[nH][nH]1`: in data set [2], the Activity worked out at 100%.

For `CCc1ccc(OCc2cc(=O)[nH][nH]2)cc1`, in data set [2], the Activity is 100%.

As to `O=c1cc(CSc2ccc(Cl)cc2)[nH][nH]1`, in [2], the Activity amounted to 100%. Besides, the metabolised at 20 min, 15 µM in data set [1] worked out at 88%. The Drug metabolism entry in [3] and in data set [4] was “Active” in each case.

As to `Cc1cc([S+]([O-])Cc2cc(=O)[nH][nH]2)c(C)cc1Cl` (stereo not drawn), in data set [2], the Activity is 100%.

Consider `O=c1cc(COc2cccc(Br)c2)[nH][nH]1`, for which the Activity in [2] was determined as 100%.

On to `O=c1cc(CSc2cc(Cl)cc(Cl)c2)[nH][nH]1`, for which the Activity in data set [2] came out at 100%.

On to `O=c1cc(CS(=O)(=O)c2cc(Cl)cc(Cl)c2)[nH][nH]1`, for which, in [2], the Activity stood at 100%. In addition, the CLint scaled at 5 µM came to 4.5 mL/min/kg in [5], 1.3 mL/min/kg in [7] and 15.3 mL/min/kg in [8]. The half-life at 5 µM in data set [6] and in data set [9] was above 1 h in each case. The same compound returned a solubility at 0.75 h in data set [10] (PBS) of at least 500 µM. Moreover, the solubility at 16 h in data set [11] (PBS) was at least 500 µM. For the same compound, the Papp A→B in [12] turned out to be 27 ×10⁻⁶ cm/s. For the same compound, the Papp B→A in data set [13] was 4.4 ×10⁻⁶ cm/s. The efflux ratio in data set [14] turned out to be 0.2. In [15], the result was Active.

As for `O=c1cc(C[S+]([O-])c2ccc(Cl)cc2)[nH][nH]1` (stereo not drawn), the Activity in data set [2] is 35%.

As to `O=c1cc(CSc2c(Cl)cccc2Cl)[nH][nH]1`, the Activity in data set [2] came out at 100%. Moreover, the outcome in data set [15] was Active.

With `O=c1cc(COc2cccc(-c3ccccc3)c2)[nH][nH]1`, in [2], the Activity was found to be 100%.

For the compound `Nc1nc2ccc(OC(F)(F)F)cc2s1` [RILUZOLE], the Activity in data set [16] was found to be 7.5%; in [17], 11%.

Regarding `O=c1cc(CS(=O)(=O)c2ccc(Cl)cc2)[nH][nH]1`, the Activity in data set [2] was found to be 100%.

As to `Cc1cc(S(=O)(=O)Cc2cc(=O)[nH][nH]2)c(C)cc1Cl`, the Activity in [2] is 100%.

Regarding `O=c1cc(COc2ccc(Cl)cc2)[nH][nH]1`, the Activity in [2] is 100%. The t1/2 came out at 2.32 h in [6] (1 h, 5 µM) and 2.38 h in data set [9] (1 h, 5 µM). Moreover, the solubility came out at 250 µM (≈ 56.2 µg/mL) in data set [10] (buffer, 0.75 h) and 250 µM (≈ 56.2 µg/mL) in data set [11] (buffer, 16 h). The Papp came to 43 ×10⁻⁶ cm/s in data set [18] and 28 ×10⁻⁶ cm/s in [19]. Also, in [14], the efflux ratio amounted to 0.6.

Turning to `CCc1cccc(OCc2cc(=O)[nH][nH]2)c1`, the Activity in data set [2] came out at 100%.

Turning to `CC(C)(C)c1cccc(OCc2cc(=O)[nH][nH]2)c1`, the Activity in [2] amounted to 100%.

`O=c1cc(COc2cc(C(F)(F)F)cc(C(F)(F)F)c2)[nH][nH]1`: the Activity in [2] was 100%.

As for `O=c1cc(COc2cc(-c3ccccc3)cc(-c3ccccc3)c2)[nH][nH]1`, the Activity in data set [2] came out at 100%.
